PRMT1 inh: PRMT1 methyltransferase inhibitors, primary screen, biochemical, fluorescence polarization | Protein arginine N-methyltransferase 1 (Homo sapiens), Q99873 | recombinant PRMT1, activity-based probe fluorescence polarization | inhibition, % at 2.79 µM | 370,000 tested, 1.3% active | AID 652257, 2013;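 active = inhibition above about 21% made by adding two undisclosed values, limit read from the data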
PAD4 inh: human PAD4 inhibitors, primary screen, biochemical, fluorescence polarization, 1536-well format. Protein-arginine deiminase type-4 (Homo sapiens), Q9UM07. recombinant PAD4, RCA probe fluorescence polarization. inhibition, % at 6.36 µM. 330,000 tested, 0.41% active;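 active = percent inhibition above a cutoff equal to the mean of all tested compounds plus 3 SD, cut at about 15% in these data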
RBBP9 inhibitor: human RBBP9 inhibitors, primary screen, biochemical, fluorescence polarization, FP-Rh probe, HTS. inhibition, % at 7.94 µM. recombinant RBBP9. 220,000 tested, 0.2% active;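 active = inhibition above the campaign mean of all tested compounds plus 3 SD, cut at about 14% in these data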
Target sequence (O75884 whole entry, looked up): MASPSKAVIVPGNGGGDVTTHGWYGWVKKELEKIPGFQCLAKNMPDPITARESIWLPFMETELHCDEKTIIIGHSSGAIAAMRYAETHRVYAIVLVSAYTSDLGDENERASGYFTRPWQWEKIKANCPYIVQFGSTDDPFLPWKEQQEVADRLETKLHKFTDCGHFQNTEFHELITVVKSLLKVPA
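Test system – recombinant human RBBP9 · Input – RBBP9 2.5 µM in dispensing solution, pre-mixing · Medium – Tris buffer pH 8.0, NaCl, Pluronic · Schedule – preincubation 30 min plus labeling 45 min at 25 °C · Measured by – fluorescence polarization · Measure – % inhibition · Controls – DMSO and no-protein wells · Replicates – one well per compound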
GSTO1 inh: inhibitors of recombinant GSTO1, primary screen, counter-screen for RBBP9 inhibitor project, biochemical, fluorescence polarization; activity-based probe fluorescence polarization; inhibition, % at 5.96 µM; Glutathione S-transferase omega-1 (Homo sapiens), P78417; 300,000 tested, 1.1% active; AID 1974, 2009;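 active = inhibition above the campaign mean inhibition plus 3 SD, cut at about 35% in these data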
Target sequence (P78417 whole entry, looked up): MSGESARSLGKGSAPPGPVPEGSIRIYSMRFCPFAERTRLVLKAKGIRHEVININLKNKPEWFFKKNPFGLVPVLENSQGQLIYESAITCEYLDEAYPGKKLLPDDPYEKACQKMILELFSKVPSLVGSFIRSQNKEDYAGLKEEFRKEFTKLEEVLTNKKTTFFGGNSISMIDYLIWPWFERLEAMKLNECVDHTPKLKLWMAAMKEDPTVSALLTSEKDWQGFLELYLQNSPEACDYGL
PME-1 primary: PME-1 inhibitors via competitive probe labeling, primary screen, biochemical, fluorescence polarization, FP-Rh probe, HTS; Protein phosphatase methylesterase 1 (Homo sapiens), Q9Y570; recombinant PME-1; inhibition, % at 5.9 µM; 320,000 tested, 0.53% active;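 active = inhibition above the campaign mean of all compounds plus 3 SD, cut at about 26% in these data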;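 also: competitive labeling of PME-1 active site by serine hydrolase directed probe; inhibitors block probe labeling so polarization falls and inhibition rises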
Fam108B inh: mouse Fam108B serine hydrolase inhibitors, primary screen, counter-screen for RBBP9 inhibitor project, biochemical, fluorescence polarization; recombinant Fam108B, FP-Rh probe fluorescence polarization; 300,000 tested, 0.33% active; inhibition, % at 9.51 µM;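 active = inhibition above the screen mean inhibition plus 3 SD, computed separately per campaign, cut at about 18% in these data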;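 also: inhibitors lower polarization as less probe binds the enzyme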
PAD4 confirm: human PAD4 inhibitors, confirmation, biochemical, fluorescence polarization | 1,200 tested, 28% active | inhibition, % at 6.36 µM | recombinant PAD4, RCA probe fluorescence polarization | shares compounds with PAD4 inh | AID 488796, 2010;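 active = mean inhibition across replicates above the hit cutoff set by the earlier primary screen, cut at about 15% in these data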;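 also: inhibitors block active-site labeling by the probe so polarization falls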
Of the large screens only hits and unclear results are named; the others gave an inactive call (follow-up assays come after a bar, where shown). Sampled rows, rich in hits. Any-hit rate of the full collection: about 2.3%.

Cc1ccc(C)c(C(=O)CSc2nnnn2C(C)C)c1	none
COc1ccc(NC(=O)C2c3ccccc3OCC(=O)N2CC(F)(F)F)cc1 (stereo not drawn)	none (no result: PAD4 inh, RBBP9 inhibitor, GSTO1 inh, PME-1 primary, Fam108B inh)
O=C(NNc1ccccc1[N+](=O)[O-])Nc1ccc(Cl)c(Cl)c1	none
Cc1ccc2nc(NC(=O)CSc3nncc(=O)n3N)sc2c1	PAD4 inh 19 | PAD4 confirm inactive
O=C(Nc1ccccn1)C(=O)N1CCCCC1	PAD4 inh 36 | PAD4 confirm inactive
CCCC(=O)N(Cc1cc(=O)[nH]c2ccccc12)c1cccc(C)c1	PAD4 inh 22 (no result: RBBP9 inhibitor) | PAD4 confirm 49
Nc1ccc(N(CCO)CCO)cc1	PAD4 inh 58.8, GSTO1 inh 64.6 | PAD4 confirm inactive
COCCNC(=O)COC(=O)C1=Cc2ccccc2OC1	none
C=CCn1c(C)cc(C(=O)CN2C(=O)NC3(CCCc4ccccc43)C2=O)c1C (stereo not drawn)	none
CCOC(=O)C1Nc2c(F)cc(C)cc2C2C=CCC12 (stereo not drawn)	none (no result: PRMT1 inh, RBBP9 inhibitor)
CS(=O)(=O)Nc1cc2c3c(c1)CCC(=O)N3CCC2	none (no result: RBBP9 inhibitor)
COc1cc(SC#N)ccc1N=Cc1c(C)[nH]n(-c2ccc(Cl)cc2)c1=O	PAD4 inh 30 | PAD4 confirm 37
CC1Cc2ccccc2N1C(=O)CSc1nn2c(=O)c(C(C)(C)C)nnc2s1 (stereo not drawn)	PAD4 inh 15 | PAD4 confirm inactive
COc1ccccc1NS(=O)(=O)c1ccc(C)c(C(=O)NC2CCN(Cc3ccccc3)CC2)c1	none (no result: PAD4 inh, RBBP9 inhibitor, GSTO1 inh, PME-1 primary, Fam108B inh)
Cc1nnc(N/N=C/c2ccc(-c3ccccc3F)o2)n1N	PAD4 inh 25.1 | PAD4 confirm inactive
CC1=NN(c2ccccc2)C(=O)/C1=C\c1cc(C)n(C)c1C	none
Cc1n[nH]c(=S)n(/N=C/c2cccs2)c1=O	PAD4 inh 18 | PAD4 confirm inactive
COc1ccc(OC)c(N(C)S(=O)(=O)c2ccc3c(c2)N(C(C)=O)CCO3)c1	PAD4 inh 18 (no result: RBBP9 inhibitor) | PAD4 confirm inactive
CCN(CC)S(=O)(=O)c1ccc(N=NC2=C(O)CCCC2=O)cc1	PAD4 inh 168 | PAD4 confirm inactive
COc1cc2c(C#N)c(N3CCOCC3)nc(N)c2c(N)n1	PAD4 inh 18.2 | PAD4 confirm inactive
O=C1COc2ccc(C(=O)c3ccccc3)cc2CN1	none
CCCCC1CCC(C(=O)N(CCOC)c2c(N)n(CC(C)C)c(=O)[nH]c2=O)CC1 (stereo not drawn)	none (no result: RBBP9 inhibitor, GSTO1 inh, Fam108B inh)
O=C(CCN1CCc2ccccc2C1)c1ccc2c(c1)OCCO2	none (no result: PRMT1 inh)
O=C(Cc1c(Cl)cccc1Cl)N/N=C/c1cccnc1	none (no result: PAD4 inh, RBBP9 inhibitor, GSTO1 inh, PME-1 primary, Fam108B inh)
COc1ccccc1CCNC(=O)CSc1nc(-c2ccco2)cc(C(F)(F)F)n1	none
Cc1nnc(N/N=C\c2ccc(-c3ccccc3[N+](=O)[O-])o2)n1N	PAD4 inh 34.8, GSTO1 inh 36.2 | PAD4 confirm inactive
CCC1CCc2c(sc(NC(=O)c3ccco3)c2C(N)=O)C1 (stereo not drawn)	none
CN(C)C(CNC(=O)c1cc2ccccc2o1)c1ccco1 (stereo not drawn)	PAD4 inh 88.1 (no result: RBBP9 inhibitor, GSTO1 inh, PME-1 primary, Fam108B inh) | PAD4 confirm inactive
O=C(Nc1cccc2c1CCCC2)c1ccncc1	none
CCOc1ccc2c(c1)-c1c(ssc1=S)C(C)(C)N2C(=O)c1ccco1	PAD4 inh 17 | PAD4 confirm 16
CCCOc1ccc(C(=O)Nn2c(C)nc3ccccc3c2=O)cc1	none
CC1(C)CC(=O)C(C=Nc2ccc(N)cc2)=C(O)C1	PAD4 inh 40 | PAD4 confirm inactive
O=c1c2cc(F)ccc2sn1-c1ccccc1	PRMT1 inh 89.0, PAD4 inh 40.5 (no result: RBBP9 inhibitor, GSTO1 inh, Fam108B inh) | PAD4 confirm 36.2
Cc1ccc(S(=O)(=O)/N=C2\C=C(Nc3ccc(O)cc3)C(=O)c3ccccc32)cc1	PAD4 inh 55 (no result: PRMT1 inh, RBBP9 inhibitor, GSTO1 inh, PME-1 primary, Fam108B inh) | PAD4 confirm 54
C=CCNC(=O)C(=O)NCC1CCCN1S(=O)(=O)c1cccs1 (stereo not drawn)	PAD4 inh 26.6 (no result: RBBP9 inhibitor) | PAD4 confirm inactive
CCOC(=O)C1=C(C)NC(=O)C(C#N)C1c1ccco1 (stereo not drawn)	PAD4 inh 18.0 | PAD4 confirm inactive
CCCC(=O)N(Cc1cc(=O)[nH]c2ccccc12)c1ccccc1C	PAD4 inh 15 (no result: RBBP9 inhibitor) | PAD4 confirm 17
Cc1ccc(-c2nc3sc(C#N)c(N)n3c(=O)c2C#N)cc1	PRMT1 inh 81, PAD4 inh 62, GSTO1 inh 36 | PAD4 confirm inactive
Cn1c(N)c(C(=O)COC(=O)COc2ccc(Br)cc2)c(=O)n(C)c1=O	PAD4 inh 171 (no result: RBBP9 inhibitor, GSTO1 inh, Fam108B inh) | PAD4 confirm inactive
COc1ccc(-c2oc3cc(OC(C)=O)cc(OC(C)=O)c3c(=O)c2OC)cc1	none (no result: PAD4 inh, RBBP9 inhibitor, GSTO1 inh, PME-1 primary, Fam108B inh)
Cc1ccc(CNC(=O)c2ccc(C)c(S(=O)(=O)N3CCCCC3)c2)cc1	PAD4 inh 105.0 (no result: RBBP9 inhibitor, GSTO1 inh, Fam108B inh) | PAD4 confirm inactive
CCOC(=O)C1CCN(C(=O)C2CCCN(c3ncnc4c3nc3n4CCCCC3)C2)CC1 (stereo not drawn)	none (no result: RBBP9 inhibitor)
CCOc1ccccc1NC(=O)CSc1nnc(Cn2c(=O)sc3ccccc32)n1C	none
CC1(C)CC(=O)C2=C(C1)OC(N)=C([N+](=O)[O-])C2c1ccc(C#N)s1 (stereo not drawn)	none
COc1ccc(Cl)cc1Nc1nc(C)nc2c1oc1ccccc12	PAD4 inh 15 (no result: RBBP9 inhibitor) | PAD4 confirm inactive
COc1ccc(NS(=O)(=O)c2ccc(O)c(C(=O)OCC(=O)NC(C)C3CC4CCC3C4)c2)cc1 (stereo not drawn)	none
Cc1nn(C)c(C(=O)N/N=C/c2ccc(C(F)(F)F)cc2)c1[N+](=O)[O-]	none
COc1ccc(NC(=O)C(c2cc3c(cc2[N+](=O)[O-])OCO3)N(C)C)cc1 (stereo not drawn)	PAD4 inh 31 | PAD4 confirm inactive
Cc1ccc(-n2nc(C)c3c2OC(N)=C(C#N)C3c2cccs2)cc1 (stereo not drawn)	PAD4 inh 41 | PAD4 confirm inactive
Cc1cccc(N(Cc2cc(=O)[nH]c3ccccc23)C(=O)C(C)C)c1	none
COc1cccc(NC(=O)CN(C)C(=O)C23CC4CC(CC(Cl)(C4)C2)C3)c1	PAD4 inh active (no result: RBBP9 inhibitor, GSTO1 inh, Fam108B inh) | PAD4 confirm inactive
O=C(NCCCN1CCOCC1)c1ccc(Cl)cc1Cl	PAD4 inh 14.8 (no result: RBBP9 inhibitor) | PAD4 confirm inactive
S=c1[nH]c(-c2ccccc2)cn1/N=C/c1ccccc1Br	none

Screens from PubChem BioAssay.
